Laboratory results from ChEMBL document CHEMBL1138520, “Molecular and conformational determinants of pituitary adenylate cyclase-activating polypeptide (PACAP) for activation of the PAC1 receptor” (J Med Chem, 2009).
Where a SMILES comes first, the peptide text is derived from it.

Assays:
[1] = target: T1, Pituitary adenylate cyclase-activating polypeptide type I receptor (Homo sapiens, UniProt P41586); assay: Agonist activity at human recombinant PAC1 receptor expressed in CHO cells assessed as PACAP38-induced calcium mobilization by FLIPR assay; type: functional, cell-based
Outline: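 CHO cells stably expressing recombinant human PAC1, plated 24 h before assay, loaded with fluo-4 AM for 60 min at 37 °C in the dark, then rinsed into HBSS for 15 min at 37 °C. EC50 and efficacy came from nonlinear regression; 4-10 independent assays in duplicate.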
Target sequence in this assay (P41586 whole entry): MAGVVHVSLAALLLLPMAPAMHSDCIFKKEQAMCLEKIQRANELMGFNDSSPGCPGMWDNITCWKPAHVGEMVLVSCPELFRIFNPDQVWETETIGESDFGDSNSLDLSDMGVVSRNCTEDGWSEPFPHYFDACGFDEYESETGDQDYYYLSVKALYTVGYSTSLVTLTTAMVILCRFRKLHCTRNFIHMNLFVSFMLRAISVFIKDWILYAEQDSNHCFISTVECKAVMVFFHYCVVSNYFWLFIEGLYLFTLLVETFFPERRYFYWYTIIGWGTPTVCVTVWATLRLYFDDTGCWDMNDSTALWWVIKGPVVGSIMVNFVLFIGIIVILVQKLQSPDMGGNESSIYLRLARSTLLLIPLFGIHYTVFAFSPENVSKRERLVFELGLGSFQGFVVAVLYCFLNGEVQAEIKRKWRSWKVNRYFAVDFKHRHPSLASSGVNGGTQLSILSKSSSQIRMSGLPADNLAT

[2] = target: T1, Pituitary adenylate cyclase-activating polypeptide type I receptor; assay: Displacement of [125I]Ac-PACAP27 from human recombinant PAC1 receptor expressed in CHO cells by gamma- counter; type: cell-based
Target sequence in this assay (P41586 whole entry): as above

[3] = target: T1, Pituitary adenylate cyclase-activating polypeptide type I receptor; assay: Agonist activity at human recombinant PAC1 receptor expressed in CHO cells assessed as PACAP38-induced calcium mobilization by FLIPR assay relative to PACAP38; type: functional, cell-based
Outline: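 CHO cells stably expressing recombinant human PAC1, plated 24 h before assay, loaded with fluo-4 AM for 60 min at 37 °C in the dark, then rinsed into HBSS for 15 min at 37 °C. Peptide was added 18 s into a 150 s read (ex 480/em 525 nm), at final concentrations of 1 × 10-12 to 1 × 10^-5 M. Response was normalised to 1 × 10^-5 M PACAP38 on each plate. EC50 and efficacy came from nonlinear regression; 4-10 independent assays in duplicate.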
Target sequence in this assay (P41586 21-468 limits assumed): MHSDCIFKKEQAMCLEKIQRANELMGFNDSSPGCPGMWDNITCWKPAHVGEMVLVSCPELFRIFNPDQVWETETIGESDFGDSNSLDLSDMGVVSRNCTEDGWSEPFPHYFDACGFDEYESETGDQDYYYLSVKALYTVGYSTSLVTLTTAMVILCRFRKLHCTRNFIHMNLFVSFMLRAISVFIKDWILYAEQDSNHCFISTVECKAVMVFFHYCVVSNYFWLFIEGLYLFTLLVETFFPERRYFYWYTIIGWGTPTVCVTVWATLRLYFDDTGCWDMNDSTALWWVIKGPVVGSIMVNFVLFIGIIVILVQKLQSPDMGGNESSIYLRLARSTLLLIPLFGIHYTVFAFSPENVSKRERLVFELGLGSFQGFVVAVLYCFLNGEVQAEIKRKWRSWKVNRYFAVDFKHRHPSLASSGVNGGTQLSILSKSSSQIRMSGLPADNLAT

Row | Structure (SMILES) | EC50 [1] | IC50 [2] | Emax [3]
1 | CC[C@H](C)[C@H](NC(=O)CNC(=O)[C@H](CC(=O)O)NC(=O)[C@H](CO)NC(=O)[C@H](N)Cc1cnc[nH]1)C(=O)N[C@@H](Cc1ccccc1)C(=O)N[C@H](C(=O)N[C@@H](CC(=O)O)C(=O)N[C@@H](CO)C(=O)N[C@@H](Cc1ccc(O)cc1)C(=O)N[C@@H](CO)C(=O)N[C@@H](CCCNC(=N)N)C(=O)N[C@@H](Cc1ccc(O)cc1)C(=O)N[C@@H](CCCNC(=N)N)C(=O)N[C@@H](CCCCN)C(=O)N[C@@H](CCC(N)=O)C(=O)N[C@@H](CCSC)C(=O)N[C@@H](C)C(=O)N[C@H](C(=O)N[C@@H](CCCCN)C(=O)N[C@@H](CCCCN)C(=O)N[C@@H](Cc1ccc(O)cc1)C(=O)N[C@@H](CC(C)C)C(=O)N[C@@H](C)C(=O)N[C@@H](C)C(=O)N[C@H](C(=O)N[C@@H](CC(C)C)C(=O)NCC(=O)N[C@@H](CCCCN)C(=O)N[C@@H](CCCNC(=N)N)C(=O)N[C@@H](Cc1ccc(O)cc1)C(=O)N[C@@H](CCCCN)C(=O)N[C@@H](CCC(N)=O)C(=O)N[C@@H](CCCNC(=N)N)C(=O)N[C@H](C(=O)N[C@@H](CCCCN)C(=O)N[C@@H](CC(N)=O)C(=O)N[C@@H](CCCCN)C(N)=O)C(C)C)C(C)C)C(C)C)[C@@H](C)O | 2.9 nM | – | 107%
2 | CC[C@H](C)[C@H](NC(=O)CNC(=O)[C@H](CC(=O)O)NC(=O)[C@H](CO)NC(=O)[C@@H](N)Cc1cncn1C)C(=O)N[C@@H](Cc1ccccc1)C(=O)N[C@H](C(=O)N[C@@H](CC(=O)O)C(=O)N[C@@H](CO)C(=O)N[C@@H](Cc1ccc(O)cc1)C(=O)N[C@@H](CO)C(=O)N[C@@H](CCCN=C(N)N)C(=O)N[C@@H](Cc1ccc(O)cc1)C(=O)N[C@@H](CCCN=C(N)N)C(=O)N[C@@H](CCCCN)C(=O)N[C@@H](CCC(N)=O)C(=O)N[C@@H](CCSC)C(=O)N[C@@H](C)C(=O)N[C@H](C(=O)N[C@@H](CCCCN)C(=O)N[C@@H](CCCCN)C(=O)N[C@@H](Cc1ccc(O)cc1)C(=O)N[C@@H](CC(C)C)C(=O)N[C@@H](C)C(=O)N[C@@H](C)C(=O)N[C@H](C(=O)N[C@@H](CC(C)C)C(=O)NCC(=O)N[C@@H](CCCCN)C(=O)N[C@@H](CCCN=C(N)N)C(=O)N[C@@H](Cc1ccc(O)cc1)C(=O)N[C@@H](CCCCN)C(=O)N[C@@H](CCC(N)=O)C(=O)N[C@@H](CCCN=C(N)N)C(=O)N[C@H](C(=O)N[C@@H](CCCCN)C(=O)N[C@@H](CC(N)=O)C(=O)N[C@@H](CCCCN)C(N)=O)C(C)C)C(C)C)C(C)C)[C@@H](C)O | 2.4 nM | 7.5 nM | –
3 | CC[C@H](C)[C@H](NC(=O)CNC(=O)[C@H](CC(=O)O)NC(=O)[C@H](CO)NC(=O)[C@H](C)N)C(=O)N[C@@H](Cc1ccccc1)C(=O)N[C@H](C(=O)N[C@@H](CC(=O)O)C(=O)N[C@@H](CO)C(=O)N[C@@H](Cc1ccc(O)cc1)C(=O)N[C@@H](CO)C(=O)N[C@@H](CCCN=C(N)N)C(=O)N[C@@H](Cc1ccc(O)cc1)C(=O)N[C@@H](CCCN=C(N)N)C(=O)N[C@@H](CCCCN)C(=O)N[C@@H](CCC(N)=O)C(=O)N[C@@H](CCSC)C(=O)N[C@@H](C)C(=O)N[C@H](C(=O)N[C@@H](CCCCN)C(=O)N[C@@H](CCCCN)C(=O)N[C@@H](Cc1ccc(O)cc1)C(=O)N[C@@H](CC(C)C)C(=O)N[C@@H](C)C(=O)N[C@@H](C)C(=O)N[C@H](C(=O)N[C@@H](CC(C)C)C(=O)NCC(=O)N[C@@H](CCCCN)C(=O)N[C@@H](CCCN=C(N)N)C(=O)N[C@@H](Cc1ccc(O)cc1)C(=O)N[C@@H](CCCCN)C(=O)N[C@@H](CCC(N)=O)C(=O)N[C@@H](CCCN=C(N)N)C(=O)N[C@H](C(=O)N[C@@H](CCCCN)C(=O)N[C@@H](CC(N)=O)C(=O)N[C@@H](CCCCN)C(N)=O)C(C)C)C(C)C)C(C)C)[C@@H](C)O (H-ASDGIFTDSYSRYRKQMAVKKYLAAVLGKRYKQRVKNK-NH2) | 11 nM | 49.3 nM | –
4 | CC[C@H](C)[C@H](NC(=O)CNC(=O)[C@H](CC(=O)O)NC(=O)[C@H](CO)NC(=O)[C@@H](N)Cc1cncn1C)C(=O)N[C@@H](Cc1ccccc1)C(=O)N[C@H](C(=O)N[C@@H](CC(=O)O)C(=O)N[C@@H](CO)C(=O)N[C@@H](Cc1ccc(O)cc1)C(=O)N[C@@H](CO)C(=O)N[C@@H](CCCNC(=N)N)C(=O)N[C@@H](Cc1ccc(O)cc1)C(=O)N[C@@H](CCCNC(=N)N)C(=O)N[C@@H](CCCCN)C(=O)N[C@@H](CCC(N)=O)C(=O)N[C@@H](CCSC)C(=O)N[C@@H](C)C(=O)N[C@H](C(=O)N[C@@H](CCCCN)C(=O)N[C@@H](CCCCN)C(=O)N[C@@H](Cc1ccc(O)cc1)C(=O)N[C@@H](CC(C)C)C(=O)N[C@@H](C)C(=O)N[C@@H](C)C(=O)N[C@H](C(=O)N[C@@H](CC(C)C)C(=O)NCC(=O)N[C@@H](CCCCN)C(=O)N[C@@H](CCCNC(=N)N)C(=O)N[C@@H](Cc1ccc(O)cc1)C(=O)N[C@@H](CCCCN)C(=O)N[C@@H](CCC(N)=O)C(=O)N[C@@H](CCCNC(=N)N)C(=O)N[C@H](C(=O)N[C@@H](CCCCN)C(=O)N[C@@H](CC(N)=O)C(=O)N[C@@H](CCCCN)C(N)=O)C(C)C)C(C)C)C(C)C)[C@@H](C)O | – | – | 87.6%
5 | CC[C@H](C)[C@H](NC(=O)CNC(=O)[C@H](CC(=O)O)NC(=O)[C@H](CO)NC(=O)[C@@H](N)Cc1cnc[nH]1)C(=O)N[C@@H](Cc1ccccc1)C(=O)N[C@@H](C(=O)N[C@@H](CC(=O)O)C(=O)N[C@@H](CO)C(=O)N[C@@H](Cc1ccc(O)cc1)C(=O)N[C@@H](CO)C(=O)N[C@@H](CCCNC(=N)N)C(=O)N[C@@H](Cc1ccc(O)cc1)C(=O)N[C@@H](CCCNC(=N)N)C(=O)N[C@@H](CCCCN)C(=O)N[C@@H](CCC(N)=O)C(=O)N[C@@H](CCSC)C(=O)N[C@@H](C)C(=O)N[C@H](C(=O)N[C@@H](CCCCN)C(=O)N[C@@H](CCCCN)C(=O)N[C@@H](Cc1ccc(O)cc1)C(=O)N[C@@H](CC(C)C)C(=O)N[C@@H](C)C(=O)N[C@@H](C)C(=O)N[C@H](C(=O)N[C@@H](CC(C)C)C(=O)NCC(=O)N[C@@H](CCCCN)C(=O)N[C@@H](CCCNC(=N)N)C(=O)N[C@@H](Cc1ccc(O)cc1)C(=O)N[C@@H](CCCCN)C(=O)N[C@@H](CCC(N)=O)C(=O)N[C@@H](CCCNC(=N)N)C(=O)N[C@H](C(=O)N[C@@H](CCCCN)C(=O)N[C@@H](CC(N)=O)C(=O)N[C@@H](CCCCN)C(N)=O)C(C)C)C(C)C)C(C)C)[C@H](C)O | 7.3 nM | 119 nM | –

Other lines, results leading:

Row | EC50 [1] | IC50 [2] | Emax [3] | Structure (SMILES)
6 | 389 nM | 21.6 nM | – | CC[C@H](C)[C@H](NC(=O)CNC(=O)[C@H](CC(=O)O)NC(=O)[C@H](CO)NC(=O)[C@@H](N)Cc1cn(C)cn1)C(=O)N[C@@H](Cc1ccccc1)C(=O)N[C@H](C(=O)N[C@@H](CC(=O)O)C(=O)N[C@@H](CO)C(=O)N[C@@H](Cc1ccc(O)cc1)C(=O)N[C@@H](CO)C(=O)N[C@@H](CCCN=C(N)N)C(=O)N[C@@H](Cc1ccc(O)cc1)C(=O)N[C@@H](CCCN=C(N)N)C(=O)N[C@@H](CCCCN)C(=O)N[C@@H](CCC(N)=O)C(=O)N[C@@H](CCSC)C(=O)N[C@@H](C)C(=O)N[C@H](C(=O)N[C@@H](CCCCN)C(=O)N[C@@H](CCCCN)C(=O)N[C@@H](Cc1ccc(O)cc1)C(=O)N[C@@H](CC(C)C)C(=O)N[C@@H](C)C(=O)N[C@@H](C)C(=O)N[C@H](C(=O)N[C@@H](CC(C)C)C(N)=O)C(C)C)C(C)C)[C@@H](C)O
7 | 48.8 nM | – | 93% | CC[C@H](C)[C@H](NC(=O)CNC(=O)[C@H](CC(=O)O)NC(=O)[C@H](CO)N(C)C(=O)[C@@H](N)Cc1cnc[nH]1)C(=O)N[C@@H](Cc1ccccc1)C(=O)N[C@H](C(=O)N[C@@H](CC(=O)O)C(=O)N[C@@H](CO)C(=O)N[C@@H](Cc1ccc(O)cc1)C(=O)N[C@@H](CO)C(=O)N[C@@H](CCCNC(=N)N)C(=O)N[C@@H](Cc1ccc(O)cc1)C(=O)N[C@@H](CCCNC(=N)N)C(=O)N[C@@H](CCCCN)C(=O)N[C@@H](CCC(N)=O)C(=O)N[C@@H](CCSC)C(=O)N[C@@H](C)C(=O)N[C@H](C(=O)N[C@@H](CCCCN)C(=O)N[C@@H](CCCCN)C(=O)N[C@@H](Cc1ccc(O)cc1)C(=O)N[C@@H](CC(C)C)C(=O)N[C@@H](C)C(=O)N[C@@H](C)C(=O)N[C@H](C(=O)N[C@@H](CC(C)C)C(N)=O)C(C)C)C(C)C)[C@@H](C)O
8 | 37.6 nM | 11.3 nM | – | CC[C@H](C)[C@H](NC(=O)CNC(=O)[C@H](CC(=O)O)NC(=O)[C@H](CO)NC(=O)[C@@H](N)Cc1cn(C)cn1)C(=O)N[C@@H](Cc1ccccc1)C(=O)N[C@H](C(=O)N[C@@H](CC(=O)O)C(=O)N[C@@H](CO)C(=O)N[C@@H](Cc1ccc(O)cc1)C(=O)N[C@@H](CO)C(=O)N[C@@H](CCCN=C(N)N)C(=O)N[C@@H](Cc1ccc(O)cc1)C(=O)N[C@@H](CCCN=C(N)N)C(=O)N[C@@H](CCCCN)C(=O)N[C@@H](CCC(N)=O)C(=O)N[C@@H](CCSC)C(=O)N[C@@H](C)C(=O)N[C@H](C(=O)N[C@@H](CCCCN)C(=O)N[C@@H](CCCCN)C(=O)N[C@@H](Cc1ccc(O)cc1)C(=O)N[C@@H](CC(C)C)C(=O)N[C@@H](C)C(=O)N[C@@H](C)C(=O)N[C@H](C(=O)N[C@@H](CC(C)C)C(=O)NCC(=O)N[C@@H](CCCCN)C(=O)N[C@@H](CCCN=C(N)N)C(=O)N[C@@H](Cc1ccc(O)cc1)C(=O)N[C@@H](CCCCN)C(=O)N[C@@H](CCC(N)=O)C(=O)N[C@@H](CCCN=C(N)N)C(=O)N[C@H](C(=O)N[C@@H](CCCCN)C(=O)N[C@@H](CC(N)=O)C(=O)N[C@@H](CCCCN)C(N)=O)C(C)C)C(C)C)C(C)C)[C@@H](C)O
